Source: ChEMBL document CHEMBL4382252, “1,4-Benzodioxane Lignans: An Efficient, Asymmetric Synthesis of Flavonolignans and Study of Neolignan Cytotoxicity and Antiviral Profiles” (J Nat Prod, 2018)

Key:
[1] = system: Hepatitis C virus; assay: Antiviral activity against HCV JFH-1 infected in human Huh7.5.1 cells assessed as reduction in NS3/NS5A expression by Western blot analysis; type: functional, organism-based, Hepacivirus hominis
Procedure, shortened: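 Huh7.5.1 human hepatoma cells infected with HCV (JFH-1) at MOI 0.05 for 5 h; inoculum then replaced with fresh medium containing compound, three concentrations each. DMSO solvent control ≤0.5% final. Lysates run on SDS-PAGE and Western blotted for NS3 and NS5A, reprobed for actin as loading control. IC50 estimated from pixel intensity of viral protein bands.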

[2] = (§1) Cytotoxicity against human Huh7.5.1 cells after 72 hrs by ATPlite assay; type: cell-based; conditions: Huh7.5.1 cells
Procedure, shortened: (§2)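 Compounds in DMSO added to cells at a range of concentrations. ATP measured by ATPlite after 72 h. DMSO held at 0.5% final in all wells, including controls. Triplicate per concentration. CC50 obtained by log-transforming doses and fitting a variable-slope four-parameter regression.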

[3] = Selectivity index, ratio of CC50 for human Huh7.5.1 cells to IC50 for HCV JFH1 infected in human Huh7.5.1 cells; type: toxicity, cell-based; conditions: for selectivity ratio: Huh7.5.1 cells, HCV JFH1-infected Huh7.5.1 cells, read-out: Ratio CC50/IC50
[4] = system: Huh7.5.1; assay: as §1; type: cell-based; conditions: huh7.5.1, 72 h; procedure, shortened: as §2
[5] = Hepatitis C virus, JFH-1, Huh-7.5.1

Compound	IC50 [1, 5] [µM]	IC50 [1] [µM]	CC50 at 72 h [2] [µM]	selectivity ratio [3]	CC50 [4] [µM]	Ratio CC50/IC50 [3]
COc1cc(C2Oc3cc([C@H]4Oc5cc(O)cc(O)c5C(=O)[C@@H]4O)ccc3OC2CO)ccc1O (stereo not given in full) [SILIBININ]	60	–	80	1.33	–	–
COc1cc([C@H]2Oc3cc(/C=C/CO)cc(OC)c3O[C@@H]2C)cc(OC)c1OC	50	–	129	2.57	–	–
SILYMARIN	–	80	–	–	100	1.25
COc1cc([C@H]2Oc3cc(/C=C/CO)cc(OC)c3O[C@@H]2CO)cc(OC)c1O	200	–	464	2.32	–	–
COc1cc([C@@H]2Oc3cc([C@H]4Oc5cc(O)cc(O)c5C(=O)[C@@H]4O)ccc3O[C@H]2CO)ccc1O [SILYBIN B]	50	–	68.7	1.37	–	–

The next lines start with results.

IC50 [1, 5] [µM]	IC50 [1] [µM]	Compound	CC50 at 72 h [2] [µM]	selectivity ratio [3]	CC50 [4] [µM]	Ratio CC50/IC50 [3]
30	–	C=CCc1cc(OC)c2c(c1)O[C@H](c1cc(OC)c(OC)c(OC)c1)[C@@H](C)O2	36.2	1.21	–	–
50	–	COc1cc([C@H]2Oc3cc([C@H]4Oc5cc(O)cc(O)c5C(=O)[C@@H]4O)ccc3O[C@@H]2CO)ccc1O [SILYBIN A]	80	1.6	–	–
20	–	C=CCc1cc(OC)c2c(c1)O[C@H](c1ccc3c(c1)OCO3)[C@@H](C)O2	> 125	> 6.25	–	–
25	–	COc1cc([C@H]2Oc3cc(/C=C/C=O)cc(OC)c3O[C@@H]2C)cc(OC)c1OC	47.6	1.91	–	–
40	–	COc1cc([C@H]2Oc3cccc(OC)c3O[C@@H]2C)cc(OC)c1OC	50.2	1.25	–	–
